These results are taken from PMC7557227 (ACS Omega, 2020).

One assay has as its target T1, PARP3 (Homo sapiens, UniProt Q9Y6F1).
T1 sequence (Q9Y6F1 1-533): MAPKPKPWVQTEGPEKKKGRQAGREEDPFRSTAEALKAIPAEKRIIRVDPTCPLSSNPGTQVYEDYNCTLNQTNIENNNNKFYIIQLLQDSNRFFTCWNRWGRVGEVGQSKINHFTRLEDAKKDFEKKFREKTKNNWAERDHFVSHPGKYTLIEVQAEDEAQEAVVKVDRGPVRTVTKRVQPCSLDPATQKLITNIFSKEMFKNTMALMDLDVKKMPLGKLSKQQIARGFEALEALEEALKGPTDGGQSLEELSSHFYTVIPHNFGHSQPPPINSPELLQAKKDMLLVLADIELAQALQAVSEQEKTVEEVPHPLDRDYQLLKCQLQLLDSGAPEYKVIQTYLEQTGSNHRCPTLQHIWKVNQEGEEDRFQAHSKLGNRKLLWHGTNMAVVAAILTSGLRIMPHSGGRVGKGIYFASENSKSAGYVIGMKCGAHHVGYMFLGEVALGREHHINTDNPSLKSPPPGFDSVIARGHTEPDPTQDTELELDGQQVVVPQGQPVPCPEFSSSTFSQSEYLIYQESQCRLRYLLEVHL
Briefly: PARP enzymatic assay. Type of assay: biochemical. The conditions noted are these: for PARP3 inhibition at 1 μM: from dose response data; for Inhibition of PARP3, mean (panel): 10 μM, 0 equals no inhibition, 100 total inhibition, N = 5 (Table 5); for IC50: read-out: IC50 PARP3, dose response 1 nM to 1 mM.

A further assay addresses T2, PARP16 (Homo sapiens, UniProt Q8N5Y8).
T2 sequence (Q8N5Y8 1-322): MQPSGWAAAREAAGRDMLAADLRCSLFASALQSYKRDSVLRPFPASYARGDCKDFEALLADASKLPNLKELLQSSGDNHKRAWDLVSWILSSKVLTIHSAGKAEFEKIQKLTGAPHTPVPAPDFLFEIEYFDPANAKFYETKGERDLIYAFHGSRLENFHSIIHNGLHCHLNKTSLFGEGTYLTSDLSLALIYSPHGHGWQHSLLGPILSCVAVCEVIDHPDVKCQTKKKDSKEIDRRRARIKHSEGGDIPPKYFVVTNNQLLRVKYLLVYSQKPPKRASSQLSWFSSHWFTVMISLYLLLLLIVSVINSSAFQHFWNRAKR
Nature of the assay: Modified PARP enzymatic assay with IRE-1 as substrate, PARP16. The conditions noted are these: for IC50: read-out: IC50 PARP16, dose response 1 nM to 1 mM; for PARP16 inhibition at 1 μM: from dose response data; for Selectivity: greater IC50 potency for PARP16 compared with PARP3: ratio of IC50 values, in vitro. Type of assay: biochemical.

Assay [1] concerns F508del-CFTR in BHK cells. Briefly: HTS F508del-CFTR correction assay. The format is cell-based, hamster. The conditions noted are these: 24 h treatment.
In the next assay the target is PARP1 (Homo sapiens, UniProt P09874). Nature of the assay: PARP enzymatic assay. Type of assay: biochemical. The conditions noted are these: read-out: IC50 PARP1; dose response 1 nM to 1 mM.
In assay [2] the test system is F508del-CFTR in BHK cells. Conditions: cited from earlier work.
Another assay has as its system PARP2. Briefly: PARP enzymatic assay, PARP2. The format is biochemical. The conditions noted are these: 10 μM; 0 equals no inhibition, 100 total inhibition; N = 5 (Table 5). Put shortly:
(§1)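 Commercial recombinant PARP2, PARP4, PARP-5a and PARP-5b were assayed with a chemiluminescent universal PARP kit on histone-coated strip wells, following the manufacturer's protocol. Anchored histones served as the ADP-ribosylation substrate. Inhibition was read as loss of chemiluminescent signal.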

Another assay relates to PARP5. Briefly: PARP enzymatic assay, PARP5. The format is biochemical. Conditions: 10 μM; 0 equals no inhibition, 100 total inhibition; N = 5 (Table 5). Put shortly:
as §1

Assay [3] relates to F508del-CFTR in BHK cells. Nature of the assay: FMP functional F508del-CFTR correction assay. The conditions noted are these: 1 μM each, 24 h pretreatment, forskolin + genistein, BHK cells (Figure 2C). The format is cell-based, hamster. Put shortly: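 BHK cells expressing F508del-CFTR were seeded at 25 000 cells per well and treated with test compound (1 μM) for 24 h, then washed with PBS. Cells were loaded with a voltage-sensitive oxonol-derived FLIPR dye plus quencher in low-chloride gluconate/HEPES buffer (pH 7.4) containing genistein (50 μM) for 5 min at room temperature. Forskolin (10 μM) was added, and the mean initial fluorescence rate (Vmax) was expressed as % of VX809 response.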

The next assay addresses PARP4 (Homo sapiens, UniProt Q9UKK3). Briefly: PARP enzymatic assay, PARP4. The format is biochemical. Conditions: 10 μM; 0 equals no inhibition, 100 total inhibition; N = 5 (Table 5). The method in brief: as §1
The target of the next assay is T3, TANKYRASE 2 (Homo sapiens, UniProt Q9H2K2).
T3 sequence (Q9H2K2 1-1166): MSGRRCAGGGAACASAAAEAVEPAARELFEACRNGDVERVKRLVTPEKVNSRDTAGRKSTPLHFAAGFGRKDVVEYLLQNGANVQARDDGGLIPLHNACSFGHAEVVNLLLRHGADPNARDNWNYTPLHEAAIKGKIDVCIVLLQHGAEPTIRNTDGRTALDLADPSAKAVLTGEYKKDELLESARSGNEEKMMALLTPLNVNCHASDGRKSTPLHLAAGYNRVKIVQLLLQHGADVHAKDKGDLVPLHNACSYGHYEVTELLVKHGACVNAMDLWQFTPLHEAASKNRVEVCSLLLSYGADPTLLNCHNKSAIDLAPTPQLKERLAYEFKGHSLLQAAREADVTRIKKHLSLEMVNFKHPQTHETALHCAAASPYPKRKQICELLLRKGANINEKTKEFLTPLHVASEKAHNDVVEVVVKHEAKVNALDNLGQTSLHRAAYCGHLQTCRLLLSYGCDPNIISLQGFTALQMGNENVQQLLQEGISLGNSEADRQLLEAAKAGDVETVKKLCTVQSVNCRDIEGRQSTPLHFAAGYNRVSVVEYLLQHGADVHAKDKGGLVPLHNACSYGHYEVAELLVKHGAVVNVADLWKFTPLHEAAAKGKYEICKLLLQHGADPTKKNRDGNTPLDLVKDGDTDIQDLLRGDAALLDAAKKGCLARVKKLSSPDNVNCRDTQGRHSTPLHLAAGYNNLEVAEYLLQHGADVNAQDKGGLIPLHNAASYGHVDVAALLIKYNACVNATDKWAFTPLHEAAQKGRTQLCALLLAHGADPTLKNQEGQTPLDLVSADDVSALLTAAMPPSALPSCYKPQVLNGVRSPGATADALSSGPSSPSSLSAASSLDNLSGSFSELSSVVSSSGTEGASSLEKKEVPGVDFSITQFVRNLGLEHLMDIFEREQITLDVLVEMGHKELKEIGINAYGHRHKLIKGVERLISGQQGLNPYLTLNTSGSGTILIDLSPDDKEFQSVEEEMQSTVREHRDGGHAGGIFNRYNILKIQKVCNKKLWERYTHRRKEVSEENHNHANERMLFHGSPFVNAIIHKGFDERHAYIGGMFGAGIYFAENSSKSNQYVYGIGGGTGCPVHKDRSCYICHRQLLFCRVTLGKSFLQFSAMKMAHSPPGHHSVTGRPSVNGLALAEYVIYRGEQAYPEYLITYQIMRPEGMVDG
Briefly: PARP enzymatic assay, TANKYRASE 2. The format is biochemical. Conditions: 10 μM; 0 equals no inhibition, 100 total inhibition; N = 5 (Table 5). The method in brief: (§2)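 Recombinant human PARP-5a (tankyrase 1) and PARP-5b (tankyrase 2) were obtained commercially. Inhibition was measured with a universal chemiluminescent PARP kit according to the manufacturer's protocol. Anchored histone proteins coated on strip wells served as the ADP-ribosylation substrate.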

The next assay deals with T4, TANKYRASE1 (Homo sapiens, UniProt O95271).
T4 sequence (O95271 1-1327): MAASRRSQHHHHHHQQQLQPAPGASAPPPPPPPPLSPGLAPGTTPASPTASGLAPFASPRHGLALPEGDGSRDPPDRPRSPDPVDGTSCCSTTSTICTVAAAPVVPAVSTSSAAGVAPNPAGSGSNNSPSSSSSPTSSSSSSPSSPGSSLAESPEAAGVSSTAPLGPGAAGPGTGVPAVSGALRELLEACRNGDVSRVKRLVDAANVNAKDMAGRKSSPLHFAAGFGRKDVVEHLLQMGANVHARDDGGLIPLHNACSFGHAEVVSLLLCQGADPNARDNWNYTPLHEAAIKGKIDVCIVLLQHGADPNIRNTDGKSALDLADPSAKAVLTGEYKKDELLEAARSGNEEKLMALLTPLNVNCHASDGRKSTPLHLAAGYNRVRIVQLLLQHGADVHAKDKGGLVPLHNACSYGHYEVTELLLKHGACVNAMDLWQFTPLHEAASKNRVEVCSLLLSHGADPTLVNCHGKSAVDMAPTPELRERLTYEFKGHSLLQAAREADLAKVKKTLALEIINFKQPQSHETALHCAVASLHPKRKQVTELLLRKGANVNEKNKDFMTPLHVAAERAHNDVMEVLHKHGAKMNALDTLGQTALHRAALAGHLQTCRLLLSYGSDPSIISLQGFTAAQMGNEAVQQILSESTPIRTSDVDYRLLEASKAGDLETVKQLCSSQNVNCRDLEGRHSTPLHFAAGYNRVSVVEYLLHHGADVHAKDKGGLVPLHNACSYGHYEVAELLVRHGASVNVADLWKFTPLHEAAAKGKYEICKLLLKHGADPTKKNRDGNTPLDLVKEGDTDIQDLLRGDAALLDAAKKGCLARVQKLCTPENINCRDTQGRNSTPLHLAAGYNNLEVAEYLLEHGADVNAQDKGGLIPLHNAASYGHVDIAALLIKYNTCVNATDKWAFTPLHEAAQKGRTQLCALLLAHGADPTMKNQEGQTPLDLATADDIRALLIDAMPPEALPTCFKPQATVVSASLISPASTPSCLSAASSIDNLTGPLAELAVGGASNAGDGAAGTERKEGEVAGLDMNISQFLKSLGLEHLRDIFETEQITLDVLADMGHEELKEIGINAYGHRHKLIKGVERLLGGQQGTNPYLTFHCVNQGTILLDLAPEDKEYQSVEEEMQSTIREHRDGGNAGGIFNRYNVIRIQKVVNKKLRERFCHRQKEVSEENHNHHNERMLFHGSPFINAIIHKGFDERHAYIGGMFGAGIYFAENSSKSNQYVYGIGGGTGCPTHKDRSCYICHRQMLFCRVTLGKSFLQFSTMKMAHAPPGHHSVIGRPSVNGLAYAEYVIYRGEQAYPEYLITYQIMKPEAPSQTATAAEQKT
Nature of the assay: PARP enzymatic assay, TANKYRASE1. The conditions noted are these: 10 μM; 0 equals no inhibition, 100 total inhibition; N = 5 (Table 5). Type of assay: biochemical. Put shortly: as §2

The mark [4] stands for this setting: 1 μM each, BHK cells (Figure 2B).
The mark [5] stands for this setting: 10 μM each, BHK cells (Figure 2A).

What is called IC50 is the concentration that inhibits the measured activity by half.

Chain of PARP1 (P09874 whole entry): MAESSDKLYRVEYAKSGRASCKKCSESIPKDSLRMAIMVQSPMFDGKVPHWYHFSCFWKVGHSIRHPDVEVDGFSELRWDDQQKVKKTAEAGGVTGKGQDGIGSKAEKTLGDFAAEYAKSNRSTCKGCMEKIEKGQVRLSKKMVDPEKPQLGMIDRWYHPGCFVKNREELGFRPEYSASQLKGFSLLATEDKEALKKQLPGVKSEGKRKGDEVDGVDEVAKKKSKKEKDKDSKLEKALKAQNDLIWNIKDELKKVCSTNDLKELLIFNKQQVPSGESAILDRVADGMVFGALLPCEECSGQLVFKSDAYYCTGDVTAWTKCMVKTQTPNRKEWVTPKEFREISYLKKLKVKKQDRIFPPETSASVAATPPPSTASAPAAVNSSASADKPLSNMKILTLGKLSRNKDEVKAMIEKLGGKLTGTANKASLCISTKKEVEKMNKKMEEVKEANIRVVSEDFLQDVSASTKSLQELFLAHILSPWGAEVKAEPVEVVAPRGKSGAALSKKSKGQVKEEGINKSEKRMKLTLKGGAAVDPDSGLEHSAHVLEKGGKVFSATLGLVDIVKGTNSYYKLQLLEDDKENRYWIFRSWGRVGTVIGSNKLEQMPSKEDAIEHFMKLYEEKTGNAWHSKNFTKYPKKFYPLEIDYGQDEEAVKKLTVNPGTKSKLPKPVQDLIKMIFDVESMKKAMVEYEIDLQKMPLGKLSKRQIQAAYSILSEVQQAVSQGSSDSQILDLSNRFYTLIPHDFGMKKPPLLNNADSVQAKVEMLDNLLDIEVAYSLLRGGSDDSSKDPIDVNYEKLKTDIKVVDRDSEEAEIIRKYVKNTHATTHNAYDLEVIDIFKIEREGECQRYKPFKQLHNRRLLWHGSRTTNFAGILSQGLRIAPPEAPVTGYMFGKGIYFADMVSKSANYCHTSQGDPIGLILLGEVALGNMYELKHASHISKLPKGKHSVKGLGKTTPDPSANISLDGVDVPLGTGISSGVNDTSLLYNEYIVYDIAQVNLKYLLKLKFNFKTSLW
Chain of PARP4 (Q9UKK3 whole entry, species assumed): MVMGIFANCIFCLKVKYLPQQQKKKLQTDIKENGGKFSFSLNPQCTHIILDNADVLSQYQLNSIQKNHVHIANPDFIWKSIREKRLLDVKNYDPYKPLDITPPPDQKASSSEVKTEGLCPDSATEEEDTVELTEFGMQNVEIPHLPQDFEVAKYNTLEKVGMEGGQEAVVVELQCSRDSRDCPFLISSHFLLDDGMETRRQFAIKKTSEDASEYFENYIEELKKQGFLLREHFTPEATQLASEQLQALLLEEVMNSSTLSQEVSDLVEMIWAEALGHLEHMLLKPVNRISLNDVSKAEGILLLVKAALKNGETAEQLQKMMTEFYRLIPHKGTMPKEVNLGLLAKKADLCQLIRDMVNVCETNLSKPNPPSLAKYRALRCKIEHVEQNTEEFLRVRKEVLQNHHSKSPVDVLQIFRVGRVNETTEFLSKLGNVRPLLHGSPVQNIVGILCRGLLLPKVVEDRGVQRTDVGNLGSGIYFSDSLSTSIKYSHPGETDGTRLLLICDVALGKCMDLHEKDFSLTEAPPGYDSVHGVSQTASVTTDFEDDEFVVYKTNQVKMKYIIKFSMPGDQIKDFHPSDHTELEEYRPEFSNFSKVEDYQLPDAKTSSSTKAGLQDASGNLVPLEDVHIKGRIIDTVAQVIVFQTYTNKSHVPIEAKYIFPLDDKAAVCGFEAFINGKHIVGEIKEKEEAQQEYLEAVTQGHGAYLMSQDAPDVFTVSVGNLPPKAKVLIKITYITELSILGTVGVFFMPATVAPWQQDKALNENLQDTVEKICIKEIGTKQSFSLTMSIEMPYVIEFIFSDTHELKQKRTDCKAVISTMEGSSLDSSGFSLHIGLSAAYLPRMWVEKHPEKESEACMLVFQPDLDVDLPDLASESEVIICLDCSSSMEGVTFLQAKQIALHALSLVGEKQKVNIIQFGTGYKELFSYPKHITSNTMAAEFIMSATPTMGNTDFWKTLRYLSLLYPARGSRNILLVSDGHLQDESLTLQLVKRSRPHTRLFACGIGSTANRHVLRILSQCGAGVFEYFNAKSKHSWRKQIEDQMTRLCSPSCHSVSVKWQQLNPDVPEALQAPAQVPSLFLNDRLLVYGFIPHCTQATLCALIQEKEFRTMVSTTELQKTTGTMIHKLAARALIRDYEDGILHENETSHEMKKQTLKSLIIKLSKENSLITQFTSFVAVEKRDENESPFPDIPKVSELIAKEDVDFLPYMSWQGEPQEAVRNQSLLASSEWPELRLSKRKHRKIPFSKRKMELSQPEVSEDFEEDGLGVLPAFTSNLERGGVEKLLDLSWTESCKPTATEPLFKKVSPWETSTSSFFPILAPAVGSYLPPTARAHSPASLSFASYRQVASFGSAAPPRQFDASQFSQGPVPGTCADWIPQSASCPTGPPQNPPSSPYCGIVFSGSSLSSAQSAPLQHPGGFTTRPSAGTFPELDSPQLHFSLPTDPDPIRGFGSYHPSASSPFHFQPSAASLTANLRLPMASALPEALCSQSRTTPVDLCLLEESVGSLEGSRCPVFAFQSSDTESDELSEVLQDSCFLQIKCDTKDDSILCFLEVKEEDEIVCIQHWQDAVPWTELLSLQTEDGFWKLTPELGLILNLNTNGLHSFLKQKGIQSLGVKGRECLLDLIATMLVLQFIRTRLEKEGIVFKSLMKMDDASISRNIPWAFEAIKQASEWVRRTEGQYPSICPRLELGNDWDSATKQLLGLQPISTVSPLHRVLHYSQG

Turning to `O=C1NCC(c2ccccc2)C(O)c2ccccc21` (racemic) [compound 5, (±)-5-hydroxy-4-phenyl-2,3,4,5-tetrahydro-1H-benzo[c]azepin-1-one], at PARP3, the “Increase in relative PARP3/PARP16 IC50 potency compared with latonduine A (1)” value is recorded as 768 fold; the “PARP3 inhibition at 1 μM” value is 39%; the “Inhibition of PARP3, mean (panel)” value was determined as 95.6; the IC50 came out at 3.1 µM. At PARP3 (ratio of IC50 values, in vitro), the “Selectivity: greater IC50 potency for PARP3 compared with PARP16” value came out at 96 fold. Also, at PARP16, the IC50 came to 296 µM. Moreover, the “F508del-CFTR corrector activity (surface expression) in HTS assay” value (shortened to “F508del-CFTR corrector activity”) in [1] (setting [4]) is recorded as “neither 5 or 6 alone shows corrector activity”. Besides, in assay [1] (setting [5]), the “F508del-CFTR corrector activity” value is recorded as “neither compound 5 or 6 alone gives F508del-CFTR correction”. The IC50 on PARP1 stood at 20.1 µM.

Consider `O=C1NCC(c2ccccn2)C(O)c2cc(Cl)c(Cl)cc21` (racemic) [compound 6, (±)-7,8-dichloro-5-hydroxy-4-(pyridin-2-yl)-2,3,4,5-tetrahydro-1H-benzo[c]azepin-1-one], for which the “Inhibition of PARP3, mean (panel)” value on PARP3 is reported as 25.8. Besides, the figures for the IC50 at PARP3, on PARP16 and on PARP1 were 74.1 µM, 0.362 µM and 17.8 µM, respectively. Besides, the “PARP16 inhibition at 1 μM” value on PARP16 worked out at 81%. The “Selectivity: greater IC50 potency for PARP16 compared with PARP3” value (“Selectivity … with PARP3” for short) on PARP16 is on record as 205 fold. The “F508del-CFTR corrector activity” value was “neither 5 or 6 alone shows corrector activity” in assay [1] (setting [4]) and “neither compound 5 or 6 alone gives F508del-CFTR correction” in assay [1] (setting [5]).

With `Nc1nc2c(c(C(=O)O)n1)-c1c([nH]c(Br)c1Br)C(=O)NC2` [compound 2, latonduine B], the “EC50 in the F508del-CFTR trafficking screening assay” value in [2] is reported as “low nanomolar”.

For latonduine A [compound 1], the “EC50 in the F508del-CFTR trafficking screening assay” value in assay [2] was “low nanomolar”. Also, at PARP3, the “PARP3 inhibition at 1 μM” value stood at 37%; the “Inhibition of PARP3, mean (panel)” value was 83.7; the IC50 is 3.4 µM. Also, the “Inhibition of PARP2, mean (panel)” value with PARP2 was 21.6. The “Inhibition of PARP5, mean (panel)” value with PARP5 turned out to be 9.9. Besides, at PARP16, the “PARP16 inhibition at 1 μM” value is on record as 79%, the “Selectivity … with PARP3” value amounted to 8 fold and the IC50 was 0.427 µM. At PARP16 (listed as Latonduine A (1)), the “Selectivity … with PARP3” value is “≈ 8 fold”. In addition, the “Functional F508del-CFTR correction in FMP assay” value in [3] was “generates functional CFTR correction”. Moreover, the “Inhibition of PARP4, mean (panel)” value at PARP4 is listed as 18.3. In addition, at TANKYRASE 2, the “Inhibition of TAN2, mean (panel)” value is listed as 10.1. The IC50 at PARP1 worked out at 24.3 µM. For the same compound, on TANKYRASE1, the “Inhibition of TAN1, mean (panel)” value turned out to be 11.7.
